Measurements: ChEMBL document CHEMBL1153233, “Novel substituted (Z)-5-((N-benzyl-1H-indol-3-yl)methylene)imidazolidine-2,4-diones and 5-((N-benzyl-1H-indol-3-yl)methylene)pyrimidine-2,4,6(1H,3H,5H)-triones as potent radio-sensitizing agents” (2010)

Each compound was assayed on HT-29 (assay: Radiosensitization activity against human HT-29 cells assessed as survival relative to control).
Format: functional
How it was run: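 HT-29 colorectal adenocarcinoma cells exposed to analog at 25 µM (or DMSO vehicle) for 2 h at 37 °C, then irradiated with 4 Gy. Analog washed off, cells kept 14 days in fresh medium, colonies stained with crystal violet and counted. Surviving fraction taken as colonies over cells treated. Relative survival is survival with radiation plus analog divided by survival with radiation alone, with vehicle set at 1.0.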

Point of comparison: `COc1ccc(Cn2cc(C=C3C(=O)NC(=O)NC3=O)c3ccccc32)cc1`, Ratio 1.18. Against it:
- O=C1NC(=O)C(=Cc2cn(Cc3ccccc3)c3ccccc23)C(=O)N1 — higher, 1.35
- O=C1NC(=O)C(=Cc2cn(Cc3ccc(Cl)cc3)c3ccccc23)C(=O)N1 — lower, 0.91
- O=C1NC(=O)C(=Cc2cn(Cc3ccccc3Br)c3ccccc23)C(=O)N1 — lower, 1.14
- O=C1NC(=O)/C(=C/c2cn(Cc3ccc(F)cc3)c3ccccc23)N1 — lower, 0.91
- Cc1ccc(Cn2cc(/C=C3\NC(=O)NC3=O)c3ccccc32)cc1 — lower, 1.06
- N#Cc1ccc(Cn2cc(C=C3C(=O)NC(=O)NC3=O)c3ccccc32)cc1 — lower, 0.23
- COC(=O)c1ccc(Cn2cc(C=C3C(=O)NC(=O)NC3=O)c3ccccc32)cc1 — lower, 0.64
- O=C1NC(=O)/C(=C/c2cn(Cc3ccccc3)c3ccc(Cl)cc23)N1 — higher, 1.38
- O=C1NC(=O)/C(=C/c2cn(Cc3ccccc3Br)c3ccccc23)N1 — the same, 1.18
- Cc1ccc2c(c1)c(/C=C1\NC(=O)NC1=O)cn2Cc1ccccc1 — the same, 1.18
- COc1ccc2c(c1)c(C=C1C(=O)NC(=O)NC1=O)cn2Cc1ccccc1 — higher, 1.73
- O=C1NC(=O)/C(=C/c2cn(Cc3ccccc3)c3ccc(Br)cc23)N1 — lower, 1.06
- O=C1NC(=O)/C(=C/c2cn(Cc3ccc([N+](=O)[O-])cc3)c3ccccc23)N1 — lower, 1.14
- N#Cc1ccc(Cn2cc(/C=C3\NC(=O)NC3=O)c3ccccc32)cc1 — higher, 1.53
- O=C1NC(=O)C(=Cc2cn(Cc3ccc([N+](=O)[O-])cc3)c3ccccc23)C(=O)N1 — lower, 0.44
- COC(=O)c1ccc(Cn2cc(/C=C3\NC(=O)NC3=O)c3ccccc32)cc1 — lower, 1
- COc1ccc(Cn2cc(/C=C3\NC(=O)NC3=O)c3cc(Br)ccc32)cc1 — higher, 1.29
- O=C1NC(=O)/C(=C/c2cn(Cc3ccc(Cl)cc3)c3ccccc23)N1 — higher, 1.44
- O=C1NC(=O)/C(=C/c2cn(Cc3ccccc3)c3ccccc23)N1 — higher, 1.3
- O=C1NC(=O)C(=Cc2cn(Cc3ccccc3)c3ccc(Cl)cc23)C(=O)N1 — higher, 1.38
- COc1ccc2c(c1)c(/C=C1\NC(=O)NC1=O)cn2Cc1ccccc1 — higher, 1.38
